Publication PMC2843780 (Bioorganic & medicinal chemistry letters, 2010)
Where two headings read alike, the source gives them in different places. Each block holds one compound with its values, some of them ahead of it.

How the values were obtained:
M1 = conditions: cited from earlier work; for IC50: read-out: M1 IC50, MLSCN screen hit
hM3 = hM3 (Homo sapiens, UniProt P20309); assay: calcium mobilization assay, hM3 CHO-K1 cells; assay type: cell-based
hM2 = molecular target: T1, hM2 (Homo sapiens, UniProt P08172); assay: calcium mobilization assay, hM2 CHO cells with Gqi5 chimeric G protein; assay type: cell-based; conditions: compound at 10 μM
T1 sequence (P08172 1-466): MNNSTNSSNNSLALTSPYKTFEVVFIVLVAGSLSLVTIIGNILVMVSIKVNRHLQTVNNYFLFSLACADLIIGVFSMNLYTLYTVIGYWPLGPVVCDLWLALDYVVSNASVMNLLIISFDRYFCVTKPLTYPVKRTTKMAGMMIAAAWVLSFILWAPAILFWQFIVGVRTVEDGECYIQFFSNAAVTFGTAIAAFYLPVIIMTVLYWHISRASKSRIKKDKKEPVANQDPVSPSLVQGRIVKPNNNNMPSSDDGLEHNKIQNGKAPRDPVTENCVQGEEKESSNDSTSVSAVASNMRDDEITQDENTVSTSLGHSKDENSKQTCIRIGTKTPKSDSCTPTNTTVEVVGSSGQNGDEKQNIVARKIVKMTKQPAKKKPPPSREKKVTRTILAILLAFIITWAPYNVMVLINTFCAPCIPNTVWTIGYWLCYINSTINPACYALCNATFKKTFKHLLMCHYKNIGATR
How it was run: (§1)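 CHO-K1 cells stably expressing human receptor (M2 line also stably transfected with Gqi5 chimeric G protein so it signals through calcium; M5 line without chimera) were plated overnight. Cells were loaded with 2 μM Fluo-4 AM in HBSS/20 mM HEPES/2.5 mM probenecid, pH 7.4, for 45 min at 37°C, then dye was replaced with buffer. Cells were pre-incubated with 10 μM test compound, then given sub-maximal acetylcholine or carbachol. Signal was normalized to baseline and expressed as % of maximal acetylcholine response.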

hM5 = molecular target: T2, hM5 (Homo sapiens, UniProt P08912); assay: calcium mobilization assay, hM5 CHO-K1 cells; assay type: cell-based; conditions: compound at 10 μM
T2 sequence (P08912 1-532): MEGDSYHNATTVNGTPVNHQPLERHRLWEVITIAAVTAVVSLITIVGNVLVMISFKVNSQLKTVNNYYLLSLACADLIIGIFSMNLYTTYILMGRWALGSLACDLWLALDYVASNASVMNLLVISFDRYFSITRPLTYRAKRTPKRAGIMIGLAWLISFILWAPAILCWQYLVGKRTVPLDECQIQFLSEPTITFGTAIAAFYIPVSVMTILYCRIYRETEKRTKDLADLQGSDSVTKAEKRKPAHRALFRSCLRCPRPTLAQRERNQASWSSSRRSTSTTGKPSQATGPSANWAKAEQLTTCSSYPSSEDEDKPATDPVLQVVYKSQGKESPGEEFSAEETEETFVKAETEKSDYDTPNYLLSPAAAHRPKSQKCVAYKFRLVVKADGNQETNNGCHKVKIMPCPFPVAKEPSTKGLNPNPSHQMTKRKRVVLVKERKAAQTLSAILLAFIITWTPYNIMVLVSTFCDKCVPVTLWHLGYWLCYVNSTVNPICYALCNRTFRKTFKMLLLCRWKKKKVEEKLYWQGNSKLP
How it was run: as §1

hM3, sequence (P20309 whole entry): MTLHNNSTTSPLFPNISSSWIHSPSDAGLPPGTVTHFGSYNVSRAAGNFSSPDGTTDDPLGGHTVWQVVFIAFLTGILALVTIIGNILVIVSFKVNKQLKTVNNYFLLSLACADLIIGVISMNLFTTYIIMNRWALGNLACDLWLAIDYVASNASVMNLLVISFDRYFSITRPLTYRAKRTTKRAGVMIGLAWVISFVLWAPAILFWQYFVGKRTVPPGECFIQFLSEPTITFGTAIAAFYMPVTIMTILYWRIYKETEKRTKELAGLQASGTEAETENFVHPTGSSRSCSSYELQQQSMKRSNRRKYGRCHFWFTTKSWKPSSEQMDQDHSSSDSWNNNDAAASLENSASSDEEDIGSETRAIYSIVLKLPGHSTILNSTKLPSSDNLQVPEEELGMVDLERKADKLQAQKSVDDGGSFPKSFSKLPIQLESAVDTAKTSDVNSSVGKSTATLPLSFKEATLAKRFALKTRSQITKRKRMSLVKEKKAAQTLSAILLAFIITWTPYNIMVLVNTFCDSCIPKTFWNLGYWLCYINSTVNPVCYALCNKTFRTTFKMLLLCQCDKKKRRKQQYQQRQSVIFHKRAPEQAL

Compound: CCN1CCN(c2ccc(NC(=O)CCC3CCCC3)cc2Cl)CC1 [Compound 5]
selectivity versus M4 (M1; M1 over M4): > 340 fold | IC50 (M1): 0.441 µM

IC50 (hM3): 8.2 µM
Compound: CCN1CCN(c2ccc(NC(=O)c3ccccc3Cl)cc2Cl)CC1 [Compound 8a]

effect on an ACh EC80 on M3 (hM3; compound at 10 μM): little effect | effect on an ACh EC80 on M2 (hM2): little effect | effect on an ACh EC80 on M5 (hM5): little effect
Compound: CCN1CCN(c2ccc(NC(=O)c3cc(C(F)(F)F)cc(C(F)(F)F)c3)cc2Cl)CC1 [Compound 8i]

Compound: CCN1CCN(c2ccc(NC(=O)c3ccccc3)cc2Cl)CC1 [Compound 6]
selectivity versus M2-M5 (M1; M1 over M2-M5): > 30 fold | IC50 (M1; original sample): 5 µM
